Assay results gathered from unrelated publications.
Lines come from different studies, so protocols differ.
Target: Calcium/calmodulin-dependent protein kinase type 1B (PNCK, Homo sapiens, UniProt Q6P2M8)

effect on	method	concentration	remaining binding [%]	Compound
binding	competition with immobilised ligand	1 µM	87	O=C(NCC1CCOCC1)c1n[nH]cc1NC(=O)c1c(F)cccc1F
cell-free assay	competition with immobilised ligand	5 µM	95	COc1ncc2cc3ccccc3nc2c1C#N
binding	competition with immobilised ligand	1 µM	85	CNC(=O)[C@@H]1CC[C@@H](n2c(-c3ccc4cnccc4c3)nc3ccc(C(=O)NCc4cccc(C(N)=O)c4)cc32)C1
cell-free assay	competition with immobilised ligand	1 µM	100	CC(=O)N1CCC(c2ccc(C(=O)NC(=N)N)cc2C(F)(F)F)CC1
binding	–	1 µM	82	CC1CCCN1c1nccc(-c2cnn3ncccc23)n1 (stereo not shown)
binding	competition with immobilised ligand	1 µM	83	COc1cnc(Nc2cccc(S(N)(=O)=O)c2)nc1N1CCN(c2ccccc2)C(=O)C1
binding	–	1 µM	100	F[C@@H]1CCN(c2nccc(-c3cnn4ncccc34)n2)C1
cell-free assay	competition with immobilised ligand	1 µM	100	CC(C)(O)c1cncc(-c2nc3ccc(F)cc3n2C2CC2)c1
binding	competition with immobilised ligand	1 µM	62	O=C(c1ccc(Nc2ncc(Cl)c(-c3cc4ccccc4s3)n2)cc1)N1CCC(N2CCCC2)CC1
cell-free assay	competition with immobilised ligand	1 µM	100	CC(=O)c1c(NS(C)(=O)=O)c2cc(-c3ccc(Cl)cc3)c(-c3ccc(Cl)cc3Cl)nc2n(C)c1=O
binding	–	1 µM	100	COc1ccnn2ncc(-c3ccnc(N(C)C)n3)c12
binding	competition with immobilised ligand	1 µM	47	O=C(c1ccc(Nc2nccc(-c3cc4ccccc4s3)n2)cc1)N1CCC(N2CCCC2)CC1
binding	–	1 µM	81	c1cnn2ncc(-c3ccnc(N4CCC45COC5)n3)c2c1
cell-free assay	competition with immobilised ligand	1 µM	85	CC1=C(C#N)C(c2ccc3c(c2)c(NC(=O)c2ccccc2C)nn3C)C(C#N)=C(C)N1
cell-free assay	competition with immobilised ligand	5 µM	100	FC(F)(F)Oc1cccc(-c2cnc3ccc(-c4ccncc4)nn23)c1
cell-free assay	competition with immobilised ligand	1 µM	56	O=c1nc(-c2ccccn2)sc2ccccc12
binding	–	1 µM	100	N[C@@H]1CCN(c2nccc(-c3cnn4ncccc34)n2)C1
binding	competition with immobilised ligand	1 µM	82	O=C(NCCCN1CCOCC1)c1ccc(Nc2ncc(Cl)c(-c3ccc(Cl)s3)n2)cc1
cell-free assay	competition with immobilised ligand	1 µM	100	COc1cc(-c2cn(C3CCc4ccccc4N(CC(F)(F)F)C3=O)nn2)ccc1-n1ccc(C)n1 (stereo not shown)
